Consider six compounds from ChEMBL document CHEMBL1135421, “2-(Anilinomethyl)imidazolines as alpha1 adrenergic receptor agonists: the discovery of alpha1a subtype selective 2'-alkylsulfonyl-substituted analogues” (J Med Chem, 2002).

Each structure is given as a SMILES string. Where only a bound is given, the exact number is not on record here.

Test [1] concerns the target T1, Alpha-1B adrenergic receptor (Homo sapiens, UniProt P35368).
T1 sequence (P35368 whole entry): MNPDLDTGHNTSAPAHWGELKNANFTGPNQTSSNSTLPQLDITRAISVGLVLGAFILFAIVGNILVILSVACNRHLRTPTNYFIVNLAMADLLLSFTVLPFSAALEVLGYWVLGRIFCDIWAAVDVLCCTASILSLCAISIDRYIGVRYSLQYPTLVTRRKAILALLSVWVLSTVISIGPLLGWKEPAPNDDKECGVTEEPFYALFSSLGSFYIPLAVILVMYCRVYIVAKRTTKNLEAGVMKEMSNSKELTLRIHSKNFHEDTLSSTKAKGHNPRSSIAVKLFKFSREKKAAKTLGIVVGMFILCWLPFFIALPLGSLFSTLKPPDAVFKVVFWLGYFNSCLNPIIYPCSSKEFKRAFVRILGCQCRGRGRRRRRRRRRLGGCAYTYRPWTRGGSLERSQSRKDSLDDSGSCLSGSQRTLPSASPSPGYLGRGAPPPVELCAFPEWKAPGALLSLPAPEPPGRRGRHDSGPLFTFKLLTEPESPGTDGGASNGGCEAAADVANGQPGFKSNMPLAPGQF
The test is described as follows: Agonist potency at alpha-1b adrenoceptors assayed in rat-1 fibroblasts expressing human Alpha-1B adrenergic receptor. In kind it is functional. In outline: (§1)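 Human α1a, α1b or α1d receptors expressed in Rat-1 fibroblasts (DMEM, 10% heat-inactivated FBS, 0.6 mg/mL G418). Cells were plated at 6000/well and grown 48 h at 37 °C. They were loaded 2 h at 37 °C with Calcium Green (4 μM), pluronic acid 0.2% and probenecid 2.5 mM in HEPES buffer pH 7.4, then read by FLIPR at room temperature: 10 s baseline, 50 s after compound. 11-point curves were expressed as % of the 40 μM phenylephrine response; top concentration typically 5 μM.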

Test [2] deals with T2, Alpha-1D adrenergic receptor (Homo sapiens, UniProt P25100).
T2 sequence (P25100 whole entry): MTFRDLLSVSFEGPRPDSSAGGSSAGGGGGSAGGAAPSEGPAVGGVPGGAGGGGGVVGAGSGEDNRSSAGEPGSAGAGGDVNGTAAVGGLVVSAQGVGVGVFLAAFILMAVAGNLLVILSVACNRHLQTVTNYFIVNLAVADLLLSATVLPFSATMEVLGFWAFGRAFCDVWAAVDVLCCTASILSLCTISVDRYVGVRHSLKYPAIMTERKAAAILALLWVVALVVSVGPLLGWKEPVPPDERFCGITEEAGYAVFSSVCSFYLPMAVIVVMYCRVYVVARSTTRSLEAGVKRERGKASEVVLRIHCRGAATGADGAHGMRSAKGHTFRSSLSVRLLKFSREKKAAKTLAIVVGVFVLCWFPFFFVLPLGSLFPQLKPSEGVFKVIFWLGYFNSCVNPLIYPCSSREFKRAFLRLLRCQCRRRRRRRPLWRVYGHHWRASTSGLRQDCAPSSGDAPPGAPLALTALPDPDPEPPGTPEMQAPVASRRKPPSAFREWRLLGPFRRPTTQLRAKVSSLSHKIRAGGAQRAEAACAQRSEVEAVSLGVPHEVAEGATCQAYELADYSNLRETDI
The test is described as follows: Agonist potency at aAlpha-1D adrenergic receptor assayed in rat-1 fibroblasts expressing human Alpha-1D adrenergic receptor. In kind it is functional. The method in brief: as §1

Test [3] has as its target T3, Alpha-2C adrenergic receptor (Homo sapiens) (UniProt P18825).
T3 sequence (whole entry): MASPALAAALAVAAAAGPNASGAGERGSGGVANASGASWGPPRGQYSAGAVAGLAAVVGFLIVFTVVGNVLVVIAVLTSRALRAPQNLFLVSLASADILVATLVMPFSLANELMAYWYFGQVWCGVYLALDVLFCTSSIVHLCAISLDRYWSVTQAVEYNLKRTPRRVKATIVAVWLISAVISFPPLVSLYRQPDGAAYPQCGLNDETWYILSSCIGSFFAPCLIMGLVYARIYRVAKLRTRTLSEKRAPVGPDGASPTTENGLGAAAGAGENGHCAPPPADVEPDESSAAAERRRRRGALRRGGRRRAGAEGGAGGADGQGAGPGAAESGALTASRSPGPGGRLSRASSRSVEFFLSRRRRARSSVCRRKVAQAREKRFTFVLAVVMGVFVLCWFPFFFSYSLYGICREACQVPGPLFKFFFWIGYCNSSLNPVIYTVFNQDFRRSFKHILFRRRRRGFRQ
The test is described as follows: Efficacy as percentage of the maximal effect observed for nonselective agonist UK-14304 in CHO cells expressing human Alpha-2A adrenergic receptor. In kind it is functional, cell-based. In outline: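 Human α2A receptor in CHO cells, cAMP assay. Cells were preincubated with compound or UK14304 for 30 min at 37 °C with IBMX 300 μM. […] Efficacy is relative to the UK14304 maximum.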

For test [4], the target named is T4, Alpha-1A adrenergic receptor (Homo sapiens) (UniProt P35348).
T4 sequence (whole entry): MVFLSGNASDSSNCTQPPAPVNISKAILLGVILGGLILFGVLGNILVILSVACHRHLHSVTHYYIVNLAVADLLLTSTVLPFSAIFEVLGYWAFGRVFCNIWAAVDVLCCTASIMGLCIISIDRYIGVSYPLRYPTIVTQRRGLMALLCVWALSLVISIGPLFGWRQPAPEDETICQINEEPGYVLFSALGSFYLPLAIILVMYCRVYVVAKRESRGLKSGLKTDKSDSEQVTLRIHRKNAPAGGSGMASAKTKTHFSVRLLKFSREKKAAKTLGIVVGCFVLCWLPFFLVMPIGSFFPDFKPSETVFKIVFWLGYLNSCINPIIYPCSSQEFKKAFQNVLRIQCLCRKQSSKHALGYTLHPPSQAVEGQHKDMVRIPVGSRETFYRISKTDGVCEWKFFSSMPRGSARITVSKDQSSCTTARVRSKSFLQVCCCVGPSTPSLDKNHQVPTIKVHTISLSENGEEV
In words: Agonist potency at Alpha-1 adrenergic receptor assayed in rat-1 fibroblasts expressing human Alpha-1 adrenergic receptor. In kind it is functional. The method in brief:
(§2)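 Rat-1 fibroblasts expressing human α1a/α1b/α1d, grown in DMEM with 10% heat-inactivated FBS and 0.6 mg/mL G418, plated 6000 cells/well and cultured 48 h at 37 °C. Loaded 2 h at 37 °C with Calcium Green (4 μM), 0.2% pluronic acid and 2.5 mM probenecid in HEPES buffer pH 7.4. FLIPR read at room temperature: 10 s baseline, then 50 s after compound. 11-point curves as % of 40 μM phenylephrine response, top concentration typically 5 μM.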

For test [5], the target named is T3, Alpha-2C adrenergic receptor (Homo sapiens). The test is described as follows: Agonist potency at Alpha-2C adrenergic receptor assayed in CHO cells expressing human Alpha-2C adrenergic receptor. In kind it is functional, cell-based.
For test [6], the target named is T4, Alpha-1A adrenergic receptor (Homo sapiens). In words: Efficacy as % of the maximal effect observed for nonselective agonist phenylephrine in rat-1 fibroblasts expressing human alpha1. In kind it is functional. In outline:
as §2

For test [7], the target named is T5, Alpha-1A adrenergic receptor (Homo sapiens, UniProt P35348).
T5 sequence (P35348 whole entry): T4 sequence (whole entry)
In words: Agonist potency at Alpha-1A adrenoceptors assayed in rat-1 fibroblasts expressing human Alpha-1A. In kind it is functional. In outline: as §2

The EC50 is the concentration that produces a half-maximal response. Lower therefore signals a more potent agent. The compound `CS(=O)(=O)c1cc(Cl)ccc1NCC1=NCCN1` had an EC50 in test [1] above 100 µM.
The compound `CS(=O)(=O)c1cc(F)ccc1NCC1=NCCN1` had an EC50 in test [2] above 100 µM.
In test [3], `CC(C)S(=O)(=O)c1ccccc1NCC1=NCCN1` registered a Max of 14%.
Consider `CCCS(=O)(=O)c1ccccc1NCC1=NCCN1`, for which the values for the pEC5 in test [4] and in test [5] were 7.16 and 5.5, respectively.
With `CS(=O)(=O)c1c(F)cccc1NCC1=NCCN1`, in test [6], the Max came out at 93%.
In turn, `CSc1ccccc1NCC1=NCCN1` showed an EC50 in test [7] of 0.00457 µM.
